The source made the active and inactive calls. No cut-off for these calls is given here.
Legend:
[1] = Cytotoxicity against human H1299 cells assessed as reduction in colony formation at 5 uM after 7 days; assay type: functional; details: NCI-H1299, 168 h, read-out: INH
Summary of the method: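 H1299 cells seeded at 200 cells/well, attached overnight, then exposed to 5 μM compound or equal volume DMSO. After 7 days, fixed with 20% methanol and stained with 0.1% crystal violet; percent survival scored versus DMSO control.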

[2] = target: Ubiquitin carboxyl-terminal hydrolase 1/WD repeat-containing protein 48 (Homo sapiens, UniProt O94782); assay: Inhibition of human USP1/UAF1 using ubiquitin-rhodamine110 substrate by fluorescence assay
Liver microsome = assay: Half life in rat liver microsomes in presence of NADPH; assay type: ADME
Summary of the method: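 Rat liver microsomes with NADPH; half-life in minutes.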

[3] = target: T1, Ubiquitin carboxyl-terminal hydrolase 1/WD repeat-containing protein 48 (Homo sapiens, UniProt O94782+Q8TAF3); assay: Inhibition of human USP1/UAF1 using ubiquitin-rhodamine110 substrate by fluorescence assay
[4] = target: T1, Ubiquitin carboxyl-terminal hydrolase 1/WD repeat-containing protein 48; assay: Inhibition of human USP1/UAF1 in human H1299 cells assessed as reduction in colony formation up to 25 uM after 7 days; assay type: cell-based
[5] = target: T1, Ubiquitin carboxyl-terminal hydrolase 1/WD repeat-containing protein 48; assay: Inhibition of human USP1/UAF1 in human […] cells assessed as increase in Ub-PCNA measured after 4 hrs by Western blotting analysis; assay type: cell-based
[6] = target: T1, Ubiquitin carboxyl-terminal hydrolase 1/WD repeat-containing protein 48; assay: Inhibition of human USP1/UAF1 in human […] cells assessed as increase in Ub-PCNA measured at 1 uM after 4 hrs by Western blotting analysis; assay type: cell-based

T1 sequence (O94782 whole entry): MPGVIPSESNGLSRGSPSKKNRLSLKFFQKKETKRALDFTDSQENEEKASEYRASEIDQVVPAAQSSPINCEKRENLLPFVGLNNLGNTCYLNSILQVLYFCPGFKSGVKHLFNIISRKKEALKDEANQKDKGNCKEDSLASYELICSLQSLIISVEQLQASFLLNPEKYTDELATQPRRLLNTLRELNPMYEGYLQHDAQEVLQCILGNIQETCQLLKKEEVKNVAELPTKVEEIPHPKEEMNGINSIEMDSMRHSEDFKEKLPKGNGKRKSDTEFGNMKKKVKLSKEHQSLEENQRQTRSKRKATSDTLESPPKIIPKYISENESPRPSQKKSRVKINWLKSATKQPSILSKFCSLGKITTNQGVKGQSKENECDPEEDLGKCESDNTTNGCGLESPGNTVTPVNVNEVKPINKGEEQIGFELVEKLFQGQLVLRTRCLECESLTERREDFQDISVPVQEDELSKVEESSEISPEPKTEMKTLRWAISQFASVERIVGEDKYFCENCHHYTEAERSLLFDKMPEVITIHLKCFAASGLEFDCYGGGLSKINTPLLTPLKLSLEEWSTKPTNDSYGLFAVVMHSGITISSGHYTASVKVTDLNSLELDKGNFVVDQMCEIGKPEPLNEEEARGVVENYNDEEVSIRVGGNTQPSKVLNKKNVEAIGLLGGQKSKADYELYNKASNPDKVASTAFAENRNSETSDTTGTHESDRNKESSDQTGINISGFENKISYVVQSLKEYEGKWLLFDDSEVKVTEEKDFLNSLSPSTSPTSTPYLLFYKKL
T1 sequence (Q8TAF3 whole entry): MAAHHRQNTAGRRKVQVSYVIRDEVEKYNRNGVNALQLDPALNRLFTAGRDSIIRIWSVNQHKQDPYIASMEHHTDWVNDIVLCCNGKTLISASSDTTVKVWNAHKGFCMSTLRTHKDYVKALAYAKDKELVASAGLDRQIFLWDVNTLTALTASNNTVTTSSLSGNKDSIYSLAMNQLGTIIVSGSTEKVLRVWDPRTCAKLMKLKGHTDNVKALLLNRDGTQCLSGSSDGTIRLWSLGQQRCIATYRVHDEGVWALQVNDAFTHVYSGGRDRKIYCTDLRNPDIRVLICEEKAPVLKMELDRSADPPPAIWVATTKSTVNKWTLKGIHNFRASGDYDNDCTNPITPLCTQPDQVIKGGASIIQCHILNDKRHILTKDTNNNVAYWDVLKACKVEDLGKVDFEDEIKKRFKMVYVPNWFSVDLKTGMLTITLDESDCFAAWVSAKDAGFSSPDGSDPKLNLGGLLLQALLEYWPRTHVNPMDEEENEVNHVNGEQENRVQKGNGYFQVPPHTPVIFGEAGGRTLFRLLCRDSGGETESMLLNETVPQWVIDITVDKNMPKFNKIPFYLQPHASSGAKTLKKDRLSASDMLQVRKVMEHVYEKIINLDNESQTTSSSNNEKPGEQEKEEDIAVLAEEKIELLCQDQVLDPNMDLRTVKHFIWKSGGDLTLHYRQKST
Ubiquitin carboxyl-terminal hydrolase 1/WD repeat-containing protein 48 (Homo sapiens, UniProt O94782), sequence (O94782 whole entry): as the sequence (O94782 whole entry) above
Ubiquitin carboxyl-terminal hydrolase 1/WD repeat-containing protein 48 (Homo sapiens, UniProt O94782), sequence (Q8TAF3 whole entry, further chain): as the sequence (Q8TAF3 whole entry) above

SMILES	IC50 [2] [nM]	other results
CC(C)c1ccccc1-c1nc(NCc2ccc(-c3cccnc3)cc2)c2occc2n1	80	inhibition at 5 µM [1]: > 70%
Cc1cnc(-c2ccccc2C(F)F)nc1NCc1ccc(-n2ccnn2)cc1	820	t1/2 (Liver microsome): 21 min
CC(C)c1ccccc1-c1ncc(N(C)C)c(NCc2ccc(-c3cccnc3)cc2)n1	190	–
Cc1cnc(-c2ccccc2C(C)C)nc1NCC1CCN(c2cnccn2)CC1	140	–
CC(C)c1ccccc1-c1nc2c(c(NCc3ccc(-c4cccnc4)cc3)n1)CCC2	160	–
Cc1nc(-c2ccccc2C(C)C)nc(NCc2ccc(-c3cccnc3)cc2)c1C	120	–
Cc1cnc(-c2ccccc2C(C)C)nc1NCc1ccc(-c2ccc(F)nc2)cc1	80	–
FC(F)(F)c1ccccc1-c1nc(NCc2ccc(C3CCCCC3)cc2)c2ccccc2n1	9800	–
CC(C)c1ccccc1-c1nc(NCc2ccc(-c3cccnc3)cc2)c2ccccc2n1	180	–
FC(F)(F)c1cccc(-c2nc(NCc3ccc(-c4cccnc4)cc3)c3ccccc3n2)c1	–	IC50 [3]: Not Active
c1cncc(-c2ccc(CNc3nc(C4CCCC4)nc4ccccc34)cc2)c1	–	IC50 [3]: Not Active
CC(C)c1ccccc1-c1nc(NCc2ccc(-c3cccnc3)cc2)c2nc[nH]c2n1	120	–
Fc1ccccc1-c1nc(NCc2ccc(-c3cccnc3)cc2)c2ccccc2n1	6500	–
N#Cc1ccc(CNc2nc(-c3ccccc3C(F)(F)F)nc3ccccc23)cc1	5700	–
c1cncc(-c2ccc(CNc3nc(-n4ccnc4)nc4ccccc34)cc2)c1	–	IC50 [3]: Not Active
Cc1cc(NCc2ccc(-c3cccnc3)cc2)nc(-c2ccccc2C(C)C)n1	210	–
Cc1cnc(-c2ccccc2C(C)O)nc1NCc1ccc(-c2cccnc2)cc1 (centres undefined)	2000	–
Cc1cnc(-c2ccccc2C2COC2)nc1NCc1ccc(-c2cccnc2)cc1	–	t1/2 (Liver microsome): > 30 min; IC50 [3]: Not Active
CC(C)c1ccccc1-c1nccc(NCc2ccc(-c3cccnc3)cc2)n1	150	–
Cc1cccc(CNc2nc(-c3ccccc3C(C)C)ncc2C)c1	130	–
CC(C)c1ccccc1-c1nc(NCc2ccc(-c3cccnc3)cc2)c2cccn2n1	260	–

SMILES	IC50 [2] [nM]	other results
FC(F)(F)c1ccc(CNc2nc(-c3ccccc3C(F)(F)F)nc3ccccc23)cc1	8900	–
COc1cnc(-c2ccccc2C(C)C)nc1NCc1ccc(-c2cccnc2)cc1	70	inhibition at 5 µM [1]: > 70%
FC(F)(F)c1ccccc1-c1nc(NCc2ccc(-c3cccnc3)cc2)c2ccccc2n1	1100	–
CSc1cnc(-c2ccccc2C(C)C)nc1NCc1ccc(-c2cccnc2)cc1	110	–
FC(F)(F)c1ccccc1-c1nc(NCc2ccc3c(c2)OCO3)c2ccccc2n1	8400	–
FC(F)(F)c1ccccc1-c1nc(NCc2ccc(-c3cncnc3)cc2)c2ccccc2n1	3000	–
Cc1cnc(-c2ccccc2C2COC2)nc1NCc1ccc(-n2ccnn2)cc1	–	t1/2 (Liver microsome): > 30 min; inhibition [4]: inactive; IC50 [3]: Not Active
FC(F)(F)c1cc(-c2ccc(CNc3nc(-c4ccccc4C(F)(F)F)nc4ccccc34)cc2)ccn1	4900	–
FC(F)(F)c1ccccc1-c1nc(NCc2ccc(N3CCOCC3)cc2)c2ccccc2n1	10400	–
Cc1cnc(-c2ccccc2C(C)C)nc1NCC1CCN(c2cccnc2)CC1	80	inhibition [5]: Dose-dependent effect; Activity [6]: Active; inhibition at 5 µM [1]: > 70%
FC(F)(F)c1ccccc1-c1nc(NCc2ccc(-c3ccncc3)cc2)c2ccccc2n1	1900	–
[2H]C([2H])(Nc1nc(-c2ccccc2C(C)C)ncc1C)c1ccc(-n2ccnn2)cc1	–	t1/2 (Liver microsome): 12 min
[2H]C([2H])(Nc1nc(-c2ccccc2C([2H])(C([2H])([2H])[2H])C([2H])([2H])[2H])ncc1C)c1ccc(-n2ccnn2)cc1	–	t1/2 (Liver microsome): 13 min
Cc1cccc(C(CO)Nc2nc(-c3ccccc3C(C)C)ncc2C)c1 (centres undefined)	21000	–
Cc1cnc(-c2ccccc2C2CC2)nc1NCc1ccc(-c2cccnc2)cc1	180	t1/2 (Liver microsome): 6.2 min
Cc1cnc(-c2ccccc2C(C)C)nc1NCc1ccc(-n2ccnc2)cc1	300	inhibition at 5 µM [1]: > 70%
Clc1ccccc1-c1nc(NCc2ccc(-c3cccnc3)cc2)c2ccccc2n1	2100	–
Cc1cnc(-c2ccccc2CO)nc1NCc1ccc(-c2cccnc2)cc1	10500	–
Cc1ccc(CNc2nc(-c3ccccc3C(F)(F)F)nc3ccccc23)s1	5100	–
Brc1ccccc1-c1nc(NCc2ccc(-c3cccnc3)cc2)c2ccccc2n1	1600	–
CCc1ccccc1-c1nc(NCc2ccc(-c3cccnc3)cc2)c2ccccc2n1	780	–

SMILES	IC50 [2] [nM]	other results
Cc1cnc(-c2ccccc2C(C)C)nc1NCc1cccs1	270	–
FC(F)(F)c1ccccc1-c1nc(NCc2ccc(-c3cccc(Cl)c3)cc2)c2ccccc2n1	2700	–
Cc1ccccc1-c1nc(NCc2ccc(-c3cccnc3)cc2)c2ccccc2n1	1100	–
FC(F)(F)c1ccccc1-c1nc(NCc2ccc(-c3ccccc3)cc2)c2ccccc2n1	3700	–
[2H]C([2H])([2H])C([2H])(c1ccccc1-c1ncc(C)c(NC(C)(C)c2ccc(-n3ccnn3)cc2)n1)C([2H])([2H])[2H]	760	t1/2 (Liver microsome): 10 min
CC(=O)c1ccccc1-c1ncc(C)c(NCc2ccc(-c3cccnc3)cc2)n1	8700	–
Cc1cnc(-c2ccccc2C(C)C)nc1NCC1CN(c2cccnc2)C1	21700	–
[2H]C([2H])([2H])C([2H])(c1ccccc1-c1ncc(C)c(NCc2ccc(-n3ccnn3)cc2)n1)C([2H])([2H])[2H]	–	t1/2 (Liver microsome): 9.5 min
Cc1cnc(-c2ccccc2C(C)C)nc1NCC1CCN(c2cccnc2)C1 (centres undefined)	800	–
FC(F)c1ccccc1-c1nc(NCc2ccc(-c3cccnc3)cc2)c2ccccc2n1	1400	–
FC(F)(F)c1ccccc1-c1nc(NCc2ccc(Cl)cc2)c2ccccc2n1	4800	–
Cc1cnc(-c2ccccc2C2CCC2)nc1NCc1ccc(-n2ccnn2)cc1	180	t1/2 (Liver microsome): 5.1 min
CC(C)c1ccccc1-c1ncc(F)c(NCc2ccc(-c3cccnc3)cc2)n1	110	–
CC(C)c1ccccc1-c1nc(NCc2ccc(-c3cccnc3)cc2)c2ccsc2n1	280	–
Cc1ccc(N2CCC(CNc3nc(-c4ccccc4C(C)C)ncc3C)CC2)cn1	90	–
CC(C)c1ccccc1-c1ncc(N)c(NCc2ccc(-c3cccnc3)cc2)n1	310	–
FC(F)(F)c1ccccc1-c1nc(NCc2ccc(-c3ccc(Cl)c(Cl)c3)cc2)c2ccccc2n1	2200	–
FC(F)(F)c1ccccc1-c1nc(NCc2ccc(-c3ccc(Cl)cc3)cc2)c2ccccc2n1	3600	–
Cc1cnc(-c2ccccc2C(C)C)nc1NCc1cccnc1	1300	–
c1cncc(-c2ccc(CNc3nc(N4CCCC4)nc4ccccc34)cc2)c1	–	IC50 [3]: Not Active
CC(C)c1ccccc1-c1nc(NCc2ccc(-c3cccnc3)cc2)c2sccc2n1	110	–

SMILES	IC50 [2] [nM]	other results
CC(C)c1ccccc1-c1nc2c(c(NCc3ccc(-c4cccnc4)cc3)n1)CCNC2	860	–
CC(C)c1ccccc1-c1nc2c(c(NCc3ccc(-c4cccnc4)cc3)n1)CNC2	2900	–
Fc1ccc(CNc2nc(-c3ccccc3C(F)(F)F)nc3ccccc23)cc1	3400	–
O=[N+]([O-])c1ccccc1-c1nc(NCc2ccc(-c3cccnc3)cc2)c2ccccc2n1	7800	–
FC(F)(F)c1ccccc1-c1nc(NCc2cccs2)c2ccccc2n1	7900	inhibition [5]: Dose-dependent effect
FC(F)(F)c1ccccc1-c1nc(NCc2ccc(Cl)c(Cl)c2)c2ccccc2n1	10400	–
Cc1cnc(-c2ccccc2C(C)C)nc1NCc1ccc(-c2nnn[nH]2)cc1	5900	–
c1cncc(-c2ccc(CNc3nc(N4CCOCC4)nc4ccccc34)cc2)c1	–	IC50 [3]: Not Active
Cc1cnc(-c2ccccc2C(C)C)nc1NCc1ccc(-c2ccnc(C(F)(F)F)c2)cc1	320	–
Cc1ccc(-c2ccc(CNc3nc(-c4ccccc4C(C)C)ncc3C)cc2)cn1	50	–
COc1ccccc1-c1nc(NCc2ccc(-c3cccnc3)cc2)c2ccccc2n1	940	–
Cc1cnc(-c2ccccc2C(C)C)nc1NCC1CCN(C2COC2)CC1	13600	–
FC(F)(F)c1ccccc1-c1nc(NCC#Cc2cccnc2)c2ccccc2n1	8900	–
Cc1cnc(-c2ccccc2C(C)C)nc1NCC1CCN(C)CC1	–	IC50 [3]: Not Active
FC(F)(F)c1ccc(-c2nc(NCc3ccc(-c4cccnc4)cc3)c3ccccc3n2)cc1	–	IC50 [3]: Not Active
Cc1cnc(-c2ccccc2C(C)C)nc1NC(C)(C)c1ccc(-n2ccnn2)cc1	590	t1/2 (Liver microsome): 22 min
FC(F)(F)c1ccccc1-c1nc(NCc2ccccc2)c2ccccc2n1	3100	–
COc1ccc(CNc2nc(-c3ccccc3C(F)(F)F)nc3ccccc23)cc1	6200	–
[2H]C([2H])([2H])C(c1ccccc1-c1ncc(C)c(NCc2ccc(-n3ccnn3)cc2)n1)C([2H])([2H])[2H]	–	t1/2 (Liver microsome): 7.9 min
Cc1cnc(-c2ccccc2C(C)C)nc1NCc1ccc(-c2cccnc2)cc1	70	t1/2 (Liver microsome): 5.8 min
